Laboratory results taken from ChEMBL document CHEMBL2412964, “Discovery of novel tetrahydro-pyrazolo [4,3-c] pyridines for the treatment of neuropathic pain: synthesis and neuropharmacology” (Eur J Med Chem, 2013).

Experiments:
Rattus norvegicus [1] = experiment: Antinociceptive activity in Wistar rat chronic constriction injury model assessed as reversal of spontaneous pain response at 100 mg/kg, ip after 60 mins (reference value: 4.6 +/- 0.6%); assay type: functional; details: route intraperitoneal
Rattus norvegicus [2] = experiment: Antinociceptive activity in Wistar rat chronic constriction injury model assessed as reversal of mechanical allodynia at 100 mg/kg, ip after 60 mins (reference value: 4.9 +/- 1.0%); assay type: functional; details: route intraperitoneal
Rattus norvegicus [3] = experiment: Antinociceptive activity in Wistar rat partial sciatic nerve ligation model assessed as reversal of tactile allodynia at 100 mg/kg, ip after 120 mins relative to control; assay type: functional; details: route intraperitoneal
Mus musculus [4] = experiment: Neurotoxicity in Swiss albino mouse assessed as minimal motor impairment at 300 mg/kg after 0.5 hrs by rotarod test; assay type: toxicity, organism-based; design: dose 300 mg/kg; details: in vivo
Summary of the method: (§1)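 Swiss albino mice of either sex, 20-25 g, dosed at 30, 100 and 300 mg/kg, three per group. Minimal motor impairment scored by rotarod at 0.5 and 4.0 h after dosing. Reported value is the lowest dose giving impairment in half or more of the mice.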

Rattus norvegicus [5] = experiment: Antinociceptive activity in Wistar rat partial sciatic nerve ligation model assessed as reversal of cold allodynia at 100 mg/kg, ip after 30 mins (reference value: 4.1 +/- 1.0%); assay type: functional; details: route intraperitoneal
Rattus norvegicus [6] = experiment: Antinociceptive activity in Wistar rat chronic constriction injury model assessed as reversal of mechanical allodynia at 100 mg/kg, ip after 30 mins (reference value: 4.7 +/- 2.1%); assay type: functional; details: route intraperitoneal
Rattus norvegicus [7] = experiment: Antinociceptive activity in Wistar rat partial sciatic nerve ligation model assessed as reversal of spontaneous pain response at 100 mg/kg, ip after 120 mins (reference value: 1.2 +/- 0.1%); assay type: functional; details: route intraperitoneal
Rattus norvegicus [8] = experiment: Antinociceptive activity in Wistar rat partial sciatic nerve ligation model assessed as reversal of tactile allodynia at 100 mg/kg, ip after 30 mins (reference value: 7.7 +/- 0.7%); assay type: functional; details: route intraperitoneal
Rattus norvegicus [9] = experiment: Antinociceptive activity in Wistar rat chronic constriction injury model assessed as reversal of spontaneous pain response at 100 mg/kg, ip after 120 mins (reference value: 4.5 +/- 0.2%); assay type: functional; details: route intraperitoneal
Rattus norvegicus [10] = experiment: Antinociceptive activity in Wistar rat partial sciatic nerve ligation model assessed as reversal of mechanical allodynia at 100 mg/kg, ip after 60 mins (reference value: 2.8 +/- 0.3%); assay type: functional; details: route intraperitoneal
Rattus norvegicus [11] = experiment: Antinociceptive activity in Wistar rat partial sciatic nerve ligation model assessed as reversal of tactile allodynia at 100 mg/kg, ip after 60 mins (reference value: 12.5 +/- 1.2%); assay type: functional; details: route intraperitoneal
Rattus norvegicus [12] = experiment: Antinociceptive activity in Wistar rat partial sciatic nerve ligation model assessed as reversal of spontaneous pain response at 100 mg/kg, ip after 60 mins (reference value: 2.9 +/- 0.3%); assay type: functional; details: route intraperitoneal
Rattus norvegicus [13] = experiment: Antinociceptive activity in Wistar rat partial sciatic nerve ligation model assessed as reversal of mechanical allodynia at 100 mg/kg, ip after 120 mins (reference value: 2.9 +/- 0.3%); assay type: functional; details: route intraperitoneal
Rattus norvegicus [14] = experiment: Antinociceptive activity in Wistar rat chronic constriction injury model assessed as reversal of tactile allodynia at 100 mg/kg, ip after 30 mins (reference value: 3.4 +/- 0.8%); assay type: functional; details: route intraperitoneal
Rattus norvegicus [15] = experiment: Antinociceptive activity in Wistar rat partial sciatic nerve ligation model assessed as reversal of cold allodynia at 100 mg/kg, ip after 60 mins (reference value: 2.5 +/- 0.3%); assay type: functional; details: route intraperitoneal
Mus musculus [16] = experiment: Neurotoxicity in Swiss albino mouse assessed as minimal motor impairment at 300 mg/kg after 4 hrs by rotarod test; assay type: toxicity, organism-based; design: dose 300 mg/kg; details: in vivo; summary of the method: as §1
Mus musculus [17] = experiment: Antinociceptive activity in Swiss albino mouse assessed as inhibition of acetic acid-induced writhing at 100 mg/kg administered 30 mins prior to acetic acid-challenge measured for 30 mins relative to control; assay type: functional
Summary of the method: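 Swiss albino mice (20–25 g, either sex); writhing induced by i.p. 0.1 mL of 2.0% v/v acetic acid given half an hour after test compound dosing.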

Rattus norvegicus [18] = experiment: Antinociceptive activity in Wistar rat chronic constriction injury model assessed as reversal of cold allodynia at 100 mg/kg, ip after 120 mins (reference value: 5.4 +/- 1.9%); assay type: functional; details: route intraperitoneal
Rattus norvegicus [19] = experiment: Antinociceptive activity in Wistar rat partial sciatic nerve ligation model assessed as reversal of mechanical allodynia at 100 mg/kg, ip after 30 mins (reference value: 2.9 +/- 0.3%); assay type: functional; details: route intraperitoneal
Rattus norvegicus [20] = experiment: Antinociceptive activity in Wistar rat chronic constriction injury model assessed as reversal of spontaneous pain response at 100 mg/kg, ip after 30 mins (reference value: 8.9 +/- 4.6%); assay type: functional; details: route intraperitoneal
Rattus norvegicus [21] = experiment: Antinociceptive activity in Wistar rat chronic constriction injury model assessed as reversal of tactile allodynia at 100 mg/kg, ip after 60 mins (reference value: 1.3 +/- 0.3%); assay type: functional; details: route intraperitoneal
Rattus norvegicus [22] = experiment: Antinociceptive activity in Wistar rat partial sciatic nerve ligation model assessed as reversal of cold allodynia at 100 mg/kg, ip after 120 mins (reference value: 1.5 +/- 0.5%); assay type: functional; details: route intraperitoneal
Rattus norvegicus [23] = experiment: Antinociceptive activity in Wistar rat chronic constriction injury model assessed as reversal of cold allodynia at 100 mg/kg, ip after 60 mins (reference value: 6.3 +/- 1.9%); assay type: functional; details: route intraperitoneal
Mus musculus [24] = experiment: Antinociceptive activity in Swiss albino mouse assessed as inhibition of formalin-induced flinching at 100 mg/kg administered 30 mins prior to test measured for 10 to 30 mins relative to control; assay type: functional
Rattus norvegicus [25] = experiment: Antinociceptive activity in Wistar rat chronic constriction injury model assessed as reversal of mechanical allodynia at 100 mg/kg, ip after 120 mins (reference value: 5.3 +/- 0.5%); assay type: functional; details: route intraperitoneal
Mus musculus [26] = experiment: Antinociceptive activity in Swiss albino mouse assessed as inhibition of formalin-induced flinching at 100 mg/kg administered 30 mins prior to test measured up to 5 mins relative to control; assay type: functional
Rattus norvegicus [27] = experiment: Antinociceptive activity in Wistar rat chronic constriction injury model assessed as reversal of cold allodynia at 100 mg/kg, ip after 30 mins (reference value: 0.6 +/- 2.7%); assay type: functional; details: route intraperitoneal
Rattus norvegicus [28] = experiment: Antinociceptive activity in Wistar rat chronic constriction injury model assessed as reversal of tactile allodynia at 100 mg/kg, ip after 120 mins (reference value: 4.1 +/- 2.1%); assay type: functional; details: route intraperitoneal
Rattus norvegicus [29] = experiment: Antinociceptive activity in Wistar rat partial sciatic nerve ligation model assessed as reversal of spontaneous pain response at 100 mg/kg, ip after 30 mins (reference value: 3.2 +/- 0.3%); assay type: functional; details: route intraperitoneal

SMILES | Activity (Rattus norvegicus [1]) [%] | Activity (Rattus norvegicus [2]) [%] | Activity (Rattus norvegicus [3]) [%] | Activity (Rattus norvegicus [5]) [%] | Activity (Rattus norvegicus [6]) [%] | Activity (Rattus norvegicus [7]) [%] | Activity (Rattus norvegicus [8]) [%] | Activity (Rattus norvegicus [9]) [%] | Activity (Rattus norvegicus [10]) [%] | Activity (Rattus norvegicus [11]) [%] | Activity (Rattus norvegicus [12]) [%] | Activity (Rattus norvegicus [13]) [%] | Activity (Rattus norvegicus [14]) [%] | Activity (Rattus norvegicus [15]) [%] | Activity (Rattus norvegicus [18]) [%] | Activity (Rattus norvegicus [19]) [%] | Activity (Rattus norvegicus [20]) [%] | Activity (Rattus norvegicus [21]) [%] | Activity (Rattus norvegicus [22]) [%] | Activity (Rattus norvegicus [23]) [%] | further results
CCN1CCc2c(c(C(C)(C)C)nn2C(=O)Nc2cccc(C(F)(F)F)c2)C1 | 65.6 | 12.2 | 13 | 52.7 | 3.6 | 19.8 | 24.7 | 75.2 | 59.5 | 13 | 42.2 | 45.8 | 6.7 | 19.1 | 9.3 | 52.8 | 89.5 | 13.7 | 15 | 35 | Activity (Mus musculus [4]): Non-toxic; Activity (Mus musculus [16]): Non-toxic; inhibition in vivo at 100 mg/kg (Mus musculus [17]): 61.4%; inhibition in vivo at 100 mg/kg (Mus musculus [24]): 55.1%; Activity (Rattus norvegicus [25]): 12.1%; inhibition in vivo at 100 mg/kg (Mus musculus [26]): 2.6%; Activity (Rattus norvegicus [27]): 55.6%; Activity (Rattus norvegicus [28]): 9.9%; Activity (Rattus norvegicus [29]): 87.3%
CCN1CCc2c(c(C(C)(C)C)nn2C(=O)Nc2cc(C)ccc2F)C1 | 20.5 | 12.7 | 4.5 | 19.3 | 13.8 | 7.5 | 12.2 | 53.9 | 12.1 | 12.2 | 9.9 | 8.8 | 19.7 | 16.4 | 12 | 12.1 | 14.4 | 12.2 | 19.3 | 7.1 | Activity (Mus musculus [4]): Non-toxic; Activity (Mus musculus [16]): Non-toxic; inhibition in vivo at 100 mg/kg (Mus musculus [17]): 17.5%; inhibition in vivo at 100 mg/kg (Mus musculus [24]): 60.5%; Activity (Rattus norvegicus [25]): 8.8%; inhibition in vivo at 100 mg/kg (Mus musculus [26]): 7%; Activity (Rattus norvegicus [27]): 3.4%; Activity (Rattus norvegicus [28]): 4.5%; Activity (Rattus norvegicus [29]): 15.5%
CCN1CCc2c(c(C)nn2C(=O)Nc2ccc(Cl)cc2)C1 | 15 | 14.6 | 14.2 | 13.2 | 14.6 | 11 | 18.1 | 27.4 | 5 | 8.2 | 12.7 | 11.3 | 13.2 | 7.9 | 9.5 | 17.5 | 16.9 | 8 | 11 | 23 | Activity (Mus musculus [4]): Non-toxic; Activity (Mus musculus [16]): Non-toxic; inhibition in vivo at 100 mg/kg (Mus musculus [17]): 55.2%; inhibition in vivo at 100 mg/kg (Mus musculus [24]): 7.5%; Activity (Rattus norvegicus [25]): 8.3%; inhibition in vivo at 100 mg/kg (Mus musculus [26]): 1.7%; Activity (Rattus norvegicus [27]): 15.9%; Activity (Rattus norvegicus [28]): 19.7%; Activity (Rattus norvegicus [29]): 13.6%
CCN1CCc2c(c(C)nn2C(=O)Nc2c(C)cccc2C)C1 | 68.3 | 73.2 | 38.3 | 61.3 | 67 | 58.4 | 18.4 | 53.7 | 69.4 | 46.4 | 66.1 | 44.4 | 55 | 41.6 | 13.4 | 57.8 | 77.3 | 58 | 37.2 | 52.6 | Activity (Mus musculus [4]): Non-toxic; Activity (Mus musculus [16]): Non-toxic; inhibition in vivo at 100 mg/kg (Mus musculus [17]): 60.5%; inhibition in vivo at 100 mg/kg (Mus musculus [24]): 78.9%; Activity (Rattus norvegicus [25]): 26.1%; inhibition in vivo at 100 mg/kg (Mus musculus [26]): 12.2%; Activity (Rattus norvegicus [27]): 63.4%; Activity (Rattus norvegicus [28]): 65.1%; Activity (Rattus norvegicus [29]): 70.3%
NCC1(CC(=O)O)CCCCC1 [GABAPENTIN] | 91.2 | 78.6 | 58.5 | 54.1 | 92.9 | 82.4 | 43.1 | 88.8 | 91.3 | 56.1 | 94.2 | 55.8 | 35.4 | 58.2 | 35.6 | 86.2 | 71.2 | 59.4 | 32.1 | 42.9 | Activity (Rattus norvegicus [25]): 75.7%; Activity (Rattus norvegicus [27]): 58%; Activity (Rattus norvegicus [28]): 50.7%; Activity (Rattus norvegicus [29]): 92.9%
CCN1CCc2c(c(C)nn2C(=O)Nc2ccc(Br)cc2)C1 | 65.1 | 66.7 | 29.2 | 59.7 | 83.3 | 41.3 | 58.3 | 63.6 | 70 | 58.3 | 60.8 | 40 | 57.7 | 43.7 | 32.6 | 50 | 73.9 | 70.5 | 41.5 | 38.1 | Activity (Mus musculus [4]): Non-toxic; Activity (Mus musculus [16]): Non-toxic; inhibition in vivo at 100 mg/kg (Mus musculus [17]): 59.7%; inhibition in vivo at 100 mg/kg (Mus musculus [24]): 81.6%; Activity (Rattus norvegicus [25]): 61.1%; inhibition in vivo at 100 mg/kg (Mus musculus [26]): 1.7%; Activity (Rattus norvegicus [27]): 67.4%; Activity (Rattus norvegicus [28]): 57.7%; Activity (Rattus norvegicus [29]): 56.7%
CCN1CCc2c(c(C(C)(C)C)nn2C(=O)Nc2ccc(Cl)cc2)C1 | 22.3 | 11.7 | 28.5 | 18.2 | 20 | 6.3 | 15.1 | 12.5 | 16.7 | 3.5 | 13.9 | 11.1 | 13.8 | 17.2 | 10.5 | 11.1 | 18.3 | 13.8 | 10.6 | 10.8 | Activity (Mus musculus [4]): Non-toxic; Activity (Mus musculus [16]): Non-toxic; inhibition in vivo at 100 mg/kg (Mus musculus [17]): 15.8%; inhibition in vivo at 100 mg/kg (Mus musculus [24]): 68.3%; Activity (Rattus norvegicus [25]): 2.2%; inhibition in vivo at 100 mg/kg (Mus musculus [26]): 3.5%; Activity (Rattus norvegicus [27]): 17.8%; Activity (Rattus norvegicus [28]): 12.8%; Activity (Rattus norvegicus [29]): 20.9%
